Active and inactive are the calls of the source. No cut-off for these calls is given here.
Legend:
PC-12 [1] = experiment: Neuroprotective activity in rat PC12 cells assessed as reduction of H2O2-induced mitochondrial calcium level at 5 uM incubated for 24 hrs prior to H2O2 challenge measured after 30 mins by Rhod-2 staining-based fluorocytometric analysis (reference value: 1.7 +/- 0.01 nM); type: functional
Procedure, shortened: (§1)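 24 h exposure at 5 or 10 μM, optionally followed by 30 min H2O2 (0.1 mM PC12, 1 mM U373-MG). Cells loaded with Rhod-2/AM in Krebs normal-calcium medium for 40 min at 37 °C in the dark, then 30 min for ester hydrolysis. Fluorescence at ex 552/em 581 nm for 4 min, then 15 min after A23187 (5 μM). Ratio of post-ionophore maximum to basal, relative to control; mean ± SD, n = 9.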

PC-12 [2] = experiment: Neuroprotective activity in rat PC12 cells assessed as decrease in H2O2-induced cytosolic calcium level at 5 uM incubated for 24 hrs prior to H2O2 challenge measured after 30 mins by indo-1/AM staining-based fluorocytometric analysis (reference value: 395.9 +/- 15.9 nM); type: functional
[3] = Neurotoxicity in human U373MG cells assessed as change in mitochondrial calcium level at 5 uM after 24 hrs by Rhod-2 staining-based fluorocytometric analysis (reference value: 1 +/- 0.03 nM); type: toxicity, cell-based; details: u-373mg atcc; procedure, shortened: as §1
[4] = Neurotoxicity in human U373MG cells assessed as effect on cellular ATP level at 5 to 10 uM after 24 hrs by HPLC analysis; type: toxicity, cell-based; details: u-373mg atcc
Procedure, shortened: (§2)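 After 24 h at 5 or 10 μM, with or without H2O2 for 30 min (0.1 mM PC12; 1 mM U373-MG), cells extracted in 0.6 M HClO4/25 mM EDTA and neutralized with KOH/Tris. Reversed-phase C18 HPLC, isocratic 100 mM KH2PO4 (pH 6.5)/1% methanol at 1 mL/min, UV at 254 nm. Quantified against an ATP standard curve (0.25–5 μM), normalized to protein, as % of control; mean ± SD, n = 9.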

U373 MG [5] = experiment: Neuroprotective activity in human U373MG cells assessed as reduction of H2O2-induced mitochondrial calcium level at 5 uM incubated for 24 hrs prior to H2O2 challenge measured after 30 mins by Rhod-2 staining-based fluorocytometric analysis (reference value: 1.5 +/- 0.02 nM); type: functional, U-373MG ATCC; procedure, shortened: as §1
[6] = Neurotoxicity in human U373MG cells assessed as change in mitochondrial membrane potential at 5 to 10 uM after 24 hrs by TMRM staining-based fluorocytometric analysis relative to control; type: toxicity, cell-based; details: u-373mg atcc
Procedure, shortened: (§3)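 Cells given 5 or 10 μM for 24 h, then H2O2 for 30 min (0.1 mM PC12, 1 mM U373-MG) where challenged. Loaded in Krebs medium with 150 nM TMRM; fluorescence at ex 549/em 573 nm read for 45 min at 37 °C. FCCP (6 μM) plus oligomycin (0.25 μg/mL) then added for maximal depolarization and read 15 min. Value from maximal minus basal fluorescence, as % of control; mean ± SD, n = 9.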

PC-12 [7] = experiment: Neurotoxicity in rat PC12 cells assessed as change in mitochondrial membrane potential at 5 to 10 uM after 24 hrs by TMRM staining-based fluorocytometric analysis relative to control; type: toxicity, cell-based; details: pc-12, 24 h; procedure, shortened: as §3
PC-12 [8] = experiment: Neurotoxicity in rat PC12 cells assessed as effect on cellular ATP level at 5 to 10 uM after 24 hrs by HPLC analysis; type: toxicity, cell-based; details: pc-12, 24 h; procedure, shortened: as §2
U373 MG [9] = experiment: Neuroprotective activity in human U373MG cells assessed as decrease in H2O2-induced cytosolic calcium level at 5 uM incubated for 24 hrs prior to H2O2 challenge measured after 30 mins by indo-1/AM staining-based fluorocytometric analysis (reference value: 482.7 +/- 14.5 nM); type: functional, U-373MG ATCC
U373 MG [10] = experiment: Neuroprotective activity in human U373MG cells assessed as reduction of H2O2-induced mitochondrial calcium level at 10 uM incubated for 24 hrs prior to H2O2 challenge measured after 30 mins by Rhod-2 staining-based fluorocytometric analysis (reference value: 1.5 +/- 0.02 nM); type: functional, U-373MG ATCC; procedure, shortened: as §1
U373 MG [11] = experiment: Neuroprotective activity in human U373MG cells assessed as protection against H2O2-induced reduction in cellular ATP level at 5 to 10 uM incubated for 24 hrs prior to H2O2 challenge measured after 30 mins by HPLC analysis; type: functional, cell-based; details: U-373MG ATCC; procedure, shortened: as §2
[12] = Neurotoxicity in human U373MG cells assessed as change in cytosolic calcium level at 5 uM after 24 hrs by indo-1/AM staining-based fluorocytometric analysis (reference value: 91.1 +/- 12.5 nM); type: toxicity, cell-based; details: u-373mg atcc
[13] = Neurotoxicity in human U373MG cells assessed as change in mitochondrial calcium level at 10 uM after 24 hrs by Rhod-2 staining-based fluorocytometric analysis (reference value: 1 +/- 0.03 nM); type: toxicity, cell-based; details: u-373mg atcc; procedure, shortened: as §1
U373 MG [14] = experiment: Neuroprotective activity in human U373MG cells assessed as protection against H2O2-induced reduction in mitochondrial membrane potential at 5 to 10 uM incubated for 24 hrs prior to H2O2 challenge measured after 30 mins by TMRM staining-based fluorocytometric analysis relative to control; type: functional, cell-based; details: U-373MG ATCC; procedure, shortened: as §3
PC-12 [15] = experiment: Neurotoxicity in rat PC12 cells assessed as change in cytosolic calcium level at 5 uM after 24 hrs by indo-1/AM staining-based fluorocytometric analysis (reference value: 51.3 +/- 11.3 nM); type: toxicity, cell-based; details: pc-12, 24 h
PC-12 [16] = experiment: Neuroprotective activity in rat PC12 cells assessed as decrease in H2O2-induced cytosolic calcium level at 10 uM incubated for 24 hrs prior to H2O2 challenge measured after 30 mins by indo-1/AM staining-based fluorocytometric analysis (reference value: 395.9 +/- 15.9 nM); type: functional
PC-12 [17] = experiment: Neuroprotective activity in rat PC12 cells assessed as protection against H2O2-induced reduction in cellular ATP level at 5 to 10 uM incubated for 24 hrs prior to H2O2 challenge measured after 30 mins by HPLC analysis; type: functional, cell-based; procedure, shortened: as §2
U373 MG [18] = experiment: Neuroprotective activity in human U373MG cells assessed as decrease in H2O2-induced cytosolic calcium level at 10 uM incubated for 24 hrs prior to H2O2 challenge measured after 30 mins by indo-1/AM staining-based fluorocytometric analysis (reference value: 482.7 +/- 14.5 nM); type: functional, U-373MG ATCC
PC-12 [19] = experiment: Neuroprotective activity in rat PC12 cells assessed as protection against H2O2-induced reduction in mitochondrial membrane potential at 5 to 10 uM incubated for 24 hrs prior to H2O2 challenge measured after 30 mins by TMRM staining-based fluorocytometric analysis relative to control; type: functional, cell-based; procedure, shortened: as §3
[20] = Neurotoxicity in human U373MG cells assessed as change in cytosolic calcium level at 10 uM after 24 hrs by indo-1/AM staining-based fluorocytometric analysis (reference value: 91.1 +/- 12.5 nM); type: toxicity, cell-based; details: u-373mg atcc
PC-12 [21] = experiment: Neuroprotective activity in rat PC12 cells assessed as inhibition of H2O2-induced caspase-3 activity at 5 to 10 uM incubated for 24 hrs prior to H2O2 challenge measured after 30 mins by fluorometric analysis in presence of Ac-DEVD-AMC; type: functional, cell-based
Procedure, shortened: (§4)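 Cells held 24 h with 5 or 10 μM, H2O2 then applied for 30 min in challenge arms (0.1 mM PC12, 1 mM U373-MG). Total cell extract (20 μg) incubated with Ac-DEVD-AMC (20 μM) for 1 h at 37 °C. Released AMC read at ex 360/em 460 nm. Expressed as % of control; mean ± SD, n = 9.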

PC-12 [22] = experiment: Neurotoxicity in rat PC12 cells assessed as change in cytosolic calcium level at 10 uM after 24 hrs by indo-1/AM staining-based fluorocytometric analysis (reference value: 51.3 +/- 11.3 nM); type: toxicity, cell-based; details: pc-12, 24 h
[23] = Neurotoxicity in human U373MG cells assessed as caspase-3 activation at 5 to 10 uM after 24 hrs by fluorometric analysis in presence of Ac-DEVD-AMC; type: toxicity, cell-based; details: u-373mg atcc; procedure, shortened: as §4
PC-12 [24] = experiment: Neurotoxicity in rat PC12 cells assessed as change in mitochondrial calcium level at 5 uM after 24 hrs by Rhod-2 staining-based fluorocytometric analysis (reference value: 1 +/- 0.02 nM); type: toxicity, cell-based; details: pc-12, 24 h; procedure, shortened: as §1
U373 MG [25] = experiment: Neuroprotective activity in human U373MG cells assessed as inhibition of H2O2-induced caspase-3 activity at 5 to 10 uM incubated for 24 hrs prior to H2O2 challenge measured after 30 mins by fluorometric analysis in presence of Ac-DEVD-AMC; type: functional, cell-based; details: U-373MG ATCC; procedure, shortened: as §4
PC-12 [26] = experiment: Neuroprotective activity in rat PC12 cells assessed as reduction of H2O2-induced mitochondrial calcium level at 10 uM incubated for 24 hrs prior to H2O2 challenge measured after 30 mins by Rhod-2 staining-based fluorocytometric analysis (reference value: 1.7 +/- 0.01 nM); type: functional; procedure, shortened: as §1
PC-12 [27] = experiment: Neurotoxicity in rat PC12 cells assessed as change in mitochondrial calcium level at 10 uM after 24 hrs by Rhod-2 staining-based fluorocytometric analysis (reference value: 1 +/- 0.02 nM); type: toxicity, cell-based; details: pc-12, 24 h; procedure, shortened: as §1
PC-12 [28] = experiment: Neurotoxicity in rat PC12 cells assessed as caspase-3 activation at 5 to 10 uM after 24 hrs by fluorometric analysis in presence of Ac-DEVD-AMC; type: toxicity, cell-based; details: pc-12, 24 h; procedure, shortened: as §4

Row | SMILES | Activity (PC-12 [1]) | Activity (PC-12 [2]) | Activity [3] | Activity [4] | Activity (U373 MG [5]) | Activity [6] | Activity (PC-12 [7]) | Activity (PC-12 [8]) | Activity (U373 MG [9]) | Activity (U373 MG [10]) | Activity [12] | Activity [13] | Activity (PC-12 [15]) | Activity (PC-12 [16]) | Activity (PC-12 [17]) | Activity (U373 MG [18]) | Activity (PC-12 [19]) | Activity [20] | Activity (PC-12 [21]) | Activity (PC-12 [22]) | other results
1 | C=CC(=C)CC[C@H]1[C@]2(C)CCC[C@](C)(CO)[C@H]2[C@H](O)C[C@]1(C)O [ANDALUSOL] | 1.3 nM | 185.8 nM | 0.97 nM | Non-toxic | 1.15 nM | Non-toxic | Non-toxic | Non-toxic | 189.6 nM | 1.09 nM | 92.2 nM | 0.99 nM | 56.5 nM | 174.8 nM | Active | 166.2 nM | Active | 98 nM | Active | 56.8 nM | Activity (U373 MG [11]): Active; Activity (U373 MG [14]): Active; Activity [23]: Non-toxic; Activity (PC-12 [24]): 1.05 nM; Activity (U373 MG [25]): Active; Activity (PC-12 [26]): 1.2 nM; Activity (PC-12 [27]): 1.09 nM; Activity (PC-12 [28]): Non-toxic
2 | CC1(C)CCC[C@]2(C)[C@@H]1C[C@H](O)[C@@]13C=C[C@@](CO)(C1)[C@H](O)C[C@@H]23 [CONCHITRIOL] | 1.4 nM | 188.8 nM | 0.99 nM | Non-toxic | 1.48 nM | Non-toxic | Non-toxic | Non-toxic | 479.6 nM | 1.45 nM | 93.2 nM | 0.97 nM | 53.5 nM | 192.6 nM | Active | 430.9 nM | Active | 98 nM | Active | 60.6 nM | Activity [23]: Non-toxic; Activity (PC-12 [24]): 1.08 nM; Activity (PC-12 [26]): 1.3 nM; Activity (PC-12 [27]): 1.05 nM; Activity (PC-12 [28]): Non-toxic
3 | CC1(C)CCC[C@H]2C1=CC[C@H]1C[C@@](C)([C@@H](O)CO)C[C@@H](O)[C@@]12C [LAGASCATRIOL] | 1.4 nM | 202.5 nM | 1.02 nM | Non-toxic | 1.22 nM | Non-toxic | Non-toxic | Non-toxic | 222.5 nM | 1.17 nM | 102.1 nM | 1.05 nM | 63.5 nM | 187.7 nM | Active | 208.5 nM | Active | 98.1 nM | Active | 51.4 nM | Activity (U373 MG [11]): Active; Activity (U373 MG [14]): Active; Activity [23]: Non-toxic; Activity (PC-12 [24]): 0.9 nM; Activity (U373 MG [25]): Active; Activity (PC-12 [26]): 1.5 nM; Activity (PC-12 [27]): 0.98 nM; Activity (PC-12 [28]): Non-toxic
